This note sets out measurements from ChEMBL document CHEMBL1127826, “Inhibitors of acyl-CoA:cholesterol acyltransferase (ACAT). 7. Development of a series of substituted N-phenyl-N'-[(1-phenylcyclopentyl)methyl]ureas with enhanced hypocholesterolemic activity” (J Med Chem, 1994).

The target in series [1] is T1, Acyl-CoA:cholesterol acyltransferase (Oryctolagus cuniculus, UniProt Q95214).
T1 sequence (Q95214 whole entry): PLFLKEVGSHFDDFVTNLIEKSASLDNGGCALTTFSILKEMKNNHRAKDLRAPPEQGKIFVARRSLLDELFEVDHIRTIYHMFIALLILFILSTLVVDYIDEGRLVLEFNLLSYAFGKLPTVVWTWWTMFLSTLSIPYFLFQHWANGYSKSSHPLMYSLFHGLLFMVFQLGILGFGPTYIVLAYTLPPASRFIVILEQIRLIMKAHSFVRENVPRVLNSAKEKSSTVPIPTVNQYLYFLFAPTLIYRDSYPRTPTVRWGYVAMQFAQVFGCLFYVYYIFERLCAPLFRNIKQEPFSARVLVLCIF
Nature of the series: Tested for in vitro inhibition against Acyl coenzyme A:cholesterol acyltransferase of intestinal microsomes in cholesterol-fed rabbits. The arrangement: species or system Microsome. In outline:
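Microsomes were prepared from intestine of cholesterol-fed rabbits. ACAT activity was measured using [1-14C]oleoyl-CoA as substrate. Each determination was run in triplicate.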

Series [2] is filed under the species Rattus norvegicus. Nature of the series: Percent change in total cholesterol in peanut oil (5.5%) - cholic acid (0.3%) - Cholesterol (1.5%) fed rats after a single dose. The class given is functional. The gist of the method: (§1)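 Male Sprague-Dawley rats (200-225 g), n=5-7/group, given a single oral dose at 4 p.m. as a suspension in 1.5% CMC/0.2% Tween-20 in water (50 mg/kg); controls received vehicle alone. The rats then had free access to chow with peanut oil, cholesterol and cholic acid. At 8 a.m. next day they were bled by cardiac puncture under ether, and serum total cholesterol was measured as % change versus controls (unpaired two-tailed t-test).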

The species entered for series [3] is Rattus norvegicus. Briefly: Percent change in total cholesterol in peanut oil (5.5%)-, cholic acid (0.3%)-, Cholesterol (1.5%)-fed rats after a single dose. The class given is functional. The gist of the method: as §1
The nature of series [4]: Compound was evaluated for the distribution coefficient at pH 7.4. The class given is physicochemical. The note with it: octanol/water, read-out: logD.
The subject of series [5] is Rattus norvegicus. Briefly: Compound was evaluated for the percentage change in total cholesterol in peanut oil (5.5%)-cholic acid (0.3%)-cholesterol (1.5%)-fed rats at 30 mg/kg. The class given is functional.

Consider `Cc1ccc(C2(CNC(=O)Nc3c(C(C)C)cccc3C(C)C)CCCC2)cc1`, for which, in series [1], the midpoint of inhibition, the IC50, lay at 25 nM. Besides, the “Delta TC” value in the series listed under Rattus norvegicus [2] is reported as -70%.

Consider `COc1ccccc1C1(CNC(=O)Nc2c(C(C)C)cccc2C(C)C)CCCC1`, for which inhibition in series [1] was half-maximal at 23 nM (IC50). Also, in the series listed under Rattus norvegicus [3], the “Delta TC” value is -53%.

`CC(C)c1cccc(C(C)C)c1NC(=O)NCC1(c2ccc([N+](=O)[O-])cc2)CCCC1`: inhibition in series [1] was half-maximal at 131 nM (IC50).

With `CC(C)c1cccc(C(C)C)c1NC(=O)NCC1(c2ccc(C(C)(C)C)cc2)CCCC1`, it took 63 nM to reach half-maximal inhibition in series [1] (IC50). For the same molecule, the “Delta TC” value in the series listed under Rattus norvegicus [2] is on record as -48%.

`CC(C)c1cccc(C(C)C)c1NC(=O)NCC1(c2cccc(CN)c2)CCCC1` came in with an IC50 in series [1] of 440 nM. Also, the logD in series [4] was found to be 3.64. Moreover, in the series listed under Rattus norvegicus [3], the “Delta TC” value is -49%.

In the case of `CC(C)c1cccc(C(C)C)c1NC(=O)NCC1(c2ccccc2C(F)(F)F)CCCC1`, in series [1], the IC50 is 18 nM. Besides, the “Delta TC” value in the series listed under Rattus norvegicus [2] is reported as -50%.

As to `COC(=O)c1ccc(C2(CNC(=O)Nc3c(C(C)C)cccc3C(C)C)CCCC2)cc1`, the IC50 in series [1] was determined as 360 nM. For the same molecule, in the series listed under Rattus norvegicus [3], the “Delta TC” value is reported as -3%.

As to `Cc1ccc(C)c(C2(CNC(=O)Nc3c(C(C)C)cccc3C(C)C)CCCC2)c1`, half-maximal inhibition in series [1] (IC50) was put at 39 nM. In the series listed under Rattus norvegicus [2], the “Delta TC” value was -48%.

As for `CC(C)c1cccc(C(C)C)c1NC(=O)NCC1(c2ccc(Cl)cc2)CCCC1`, the IC50 in series [1] was found to be 32 nM. Moreover, the “Delta TC” value in the series listed under Rattus norvegicus [2] is -64%.

In series [1], `CC(C)c1cccc(C(C)C)c1NC(=O)NCC1(c2ccc(NCCO)cc2)CCCC1` displayed an IC50 of 25 nM. Besides, the “Delta TC” value in the series listed under Rattus norvegicus [3] is on record as -63%.

Regarding `CC(C)c1cccc(C(C)C)c1NC(=O)NCC1(c2ccc(F)cc2)CCCC1`, half-maximal inhibition in series [1] (IC50) was put at 23 nM. Further, the “Delta TC” value in the series listed under Rattus norvegicus [2] is recorded as -57%.

Molecule `CC(C)c1cccc(C(C)C)c1NC(=O)NCC1(c2ccc(Br)cc2)CCCC1` came in with an IC50 in series [1] of 29 nM. In addition, the “Delta TC” value in the series filed under Rattus norvegicus [2] is -59%.

Regarding `CC(C)c1cccc(C(C)C)c1NC(=O)NCC1(c2ccc(N(C)C)cc2C(F)(F)F)CCCC1`, in series [1], the IC50 came to 50 nM.

With `CC(C)c1cccc(C(C)C)c1NC(=O)NCC1(c2cc(C(F)(F)F)cc(C(F)(F)F)c2)CCCC1`, the IC50 in series [1] came out at 57 nM. Besides, in the series filed under Rattus norvegicus [2], the “Delta TC” value is on record as -32%.

For the molecule `CC(C)c1cccc(C(C)C)c1NC(=O)NCC1(c2ccc(O)cc2)CCCC1`, the IC50 in series [1] was determined as 42 nM. For the same molecule, the “Delta TC” value in the series filed under Rattus norvegicus [3] is -31%.

In series [1], `CC(C)c1cccc(C(C)C)c1NC(=O)NCC1(c2ccc(C(=O)O)cc2)CCCC1` displayed an IC50 of 3100 nM. Also, the “Delta TC” value in the series listed under Rattus norvegicus [3] is reported as -8%.

In turn, `COc1cccc(C2(CNC(=O)Nc3c(C(C)C)cccc3C(C)C)CCCC2)c1` came in with an IC50 in series [1] of 13 nM. Moreover, the “Delta TC” value in the series listed under Rattus norvegicus [3] is -42%.

In the case of `CC(C)c1cccc(C(C)C)c1NC(=O)NCC1(c2ccccc2[N+](=O)[O-])CCCC1`, in series [1], the IC50 is 27 nM. In addition, in the series listed under Rattus norvegicus [3], the “Delta TC” value was -45%.

In the case of `COc1ccc(C2(CNC(=O)Nc3c(C(C)C)cccc3C(C)C)CCCC2)cc1`, in series [1], the IC50 came out at 31 nM. Also, the “Delta TC” value in the series listed under Rattus norvegicus [3] is listed as -41%.

Take `CC(C)c1cccc(C(C)C)c1NC(=O)NCC1(c2cccc(CN(CCO)CCO)c2)CCCC1`: the logD in series [4] came to 3.55. Further, the entries for the “Delta TC” value with Rattus norvegicus [5] and in the series filed under Rattus norvegicus [3] were -63% and -33%, respectively.

With `CC(C)c1cccc(C(C)C)c1NC(=O)NCC1(c2ccccc2N)CCCC1`, in series [1], the IC50 was 140 nM. Further, the “Delta TC” value in the series filed under Rattus norvegicus [3] was -58%.

`CC(C)c1cccc(C(C)C)c1NC(=O)NCC1(c2cccc(C(=O)O)c2)CCCC1`: the IC50 in series [1] turned out to be 620 nM. For the same molecule, the “Delta TC” value in the series filed under Rattus norvegicus [3] is listed as -40%.

Consider `Cc1ccc(C2(CNC(=O)Nc3c(C(C)C)cccc3C(C)C)CCCC2)c(C)c1`, for which the IC50 in series [1] worked out at 50 nM. The “Delta TC” value in the series listed under Rattus norvegicus [2] was -50%.

For `CC(C)c1cccc(C(C)C)c1NC(=O)NCC1(c2ccc(OCc3ccccc3)cc2)CCCC1`, in series [1], it took 34 nM to reach half-maximal inhibition (IC50). For the same molecule, the “Delta TC” value in the series filed under Rattus norvegicus [3] is on record as -33%.

Turning to `CC(C)c1cccc(C(C)C)c1NC(=O)NCC1(c2ccc(N(CCO)CCO)cc2)CCCC1`, the IC50 in series [1] came out at 21 nM. Moreover, the “Delta TC” value in the series filed under Rattus norvegicus [3] was -50%.

For `CC(C)c1cccc(C(C)C)c1NC(=O)NCC1(c2cccc(C(F)(F)F)c2)CCCC1`, half-maximal inhibition in series [1] (IC50) required 27 nM. For the same molecule, in the series listed under Rattus norvegicus [2], the “Delta TC” value was -45%.

The molecule `CC(C)c1cccc(C(C)C)c1NC(=O)NCC1(c2cccc([N+](=O)[O-])c2)CCCC1` showed an IC50 in series [1] of 51 nM. The “Delta TC” value in the series filed under Rattus norvegicus [3] was -51%.

In series [1], `CC(C)c1cccc(C(C)C)c1NC(=O)NCC1(c2cccc(OCc3ccccc3)c2)CCCC1` had a concentration for half-maximal inhibition (IC50) of 30 nM. Also, the “Delta TC” value in the series filed under Rattus norvegicus [3] is reported as -73%.

In series [1], `CC(C)c1cccc(C(C)C)c1NC(=O)NCC1(c2ccc(C(F)(F)F)cc2)CCCC1` had an IC50 of 66 nM. Further, the “Delta TC” value in the series listed under Rattus norvegicus [2] was -39%.

Molecule `CC(C)c1cccc(C(C)C)c1NC(=O)NCC1(c2ccc(CC(C)(C)C)cc2)CCCC1` returned an IC50 in series [1] of 159 nM. Moreover, the “Delta TC” value in the series filed under Rattus norvegicus [2] was -53%.

In turn, `CC(C)c1ccc(C2(CNC(=O)Nc3c(C(C)C)cccc3C(C)C)CCCC2)cc1` had an IC50 in series [1] of 48 nM. In addition, the “Delta TC” value in the series listed under Rattus norvegicus [2] is reported as -63%.

Take `CC(C)c1cccc(C(C)C)c1NC(=O)NCC1(c2ccc(N)cc2)CCCC1`: in series [1], half-maximal inhibition (IC50) was put at 29 nM. Also, the “Delta TC” value in the series listed under Rattus norvegicus [3] was -76%.

As to `CC(=O)OCCN(CCOC(C)=O)Cc1cccc(C2(CNC(=O)Nc3c(C(C)C)cccc3C(C)C)CCCC2)c1`, 33 nM corresponded to half-maximal inhibition in series [1] (IC50). The logD in series [4] worked out at 4.55. Moreover, the figures for the “Delta TC” value in the series with Rattus norvegicus [5] and in the series listed under Rattus norvegicus [3] were -71% and -35%, respectively.

As for `CC(C)c1cccc(C(C)C)c1NC(=O)NCC1(c2cccc(N(C)C)c2)CCCC1`, the IC50 in series [1] was found to be 33 nM. Besides, the “Delta TC” value in the series listed under Rattus norvegicus [3] was -63%.

In turn, `COC(=O)c1cccc(C2(CNC(=O)Nc3c(C(C)C)cccc3C(C)C)CCCC2)c1` came in with an IC50 in series [1] of 34 nM. Further, the “Delta TC” value in the series filed under Rattus norvegicus [3] is -51%.

In series [1], `Cc1cc(C)c(C2(CNC(=O)Nc3c(C(C)C)cccc3C(C)C)CCCC2)c(C)c1` yielded an IC50 of 56 nM. Moreover, the “Delta TC” value in the series filed under Rattus norvegicus [2] was -24%.

For `CC(C)c1cccc(C(C)C)c1NC(=O)NCC1(c2cccc(CBr)c2)CCCC1`, half-maximal inhibition in series [1] (IC50) required 44 nM. Moreover, in series [4], the logD is 5.23. For the same molecule, the “Delta TC” value in the series listed under Rattus norvegicus [2] is recorded as -26%.

With `CC(C)c1cccc(C(C)C)c1NC(=O)NCC1(c2cccc(CO)c2)CCCC1`, half-maximal inhibition in series [1] (IC50) required 15 nM. The “Delta TC” value in the series listed under Rattus norvegicus [3] is listed as -40%.

`Cc1cccc(C2(CNC(=O)Nc3c(C(C)C)cccc3C(C)C)CCCC2)c1`: the IC50 in series [1] amounted to 15 nM. In addition, in the series listed under Rattus norvegicus [2], the “Delta TC” value is on record as -52%.

On to `CC(C)c1cccc(C(C)C)c1NC(=O)NCC1(c2ccc(CO)cc2)CCCC1`, for which, in the series listed under Rattus norvegicus [3], the “Delta TC” value is on record as 19%.

In turn, `CC(C)c1cccc(C(C)C)c1NC(=O)NCC1(c2cccc(CN(C)C)c2)CCCC1.Cl` returned an IC50 in series [1] of 67 nM. The logD in series [4] was 4.87. The “Delta TC” value in the series on Rattus norvegicus [5] is -46%; in the series listed under Rattus norvegicus [3] it was -44%.

In series [1], `CC(C)c1cccc(C(C)C)c1NC(=O)NCC1(c2cccc(CC#N)c2)CCCC1` had an IC50 of 24 nM. In addition, in series [4], the logD came out at 3.61. Also, the “Delta TC” value in the series listed under Rattus norvegicus [3] is listed as -31%.

In turn, `Cc1ccccc1C1(CNC(=O)Nc2c(C(C)C)cccc2C(C)C)CCCC1` had an IC50 in series [1] of 17 nM. Further, the “Delta TC” value in the series filed under Rattus norvegicus [2] is -73%.

`CC(C)c1cccc(C(C)C)c1NC(=O)NCC1(c2cccc(N)c2)CCCC1` returned an IC50 in series [1] of 21 nM. The “Delta TC” value in the series filed under Rattus norvegicus [3] is listed as -75%.
